Legend:
[1] = tested on: Adrenergic receptor alpha-2 (Rattus norvegicus); assay: Agonism at alpha-2 adrenergic receptor, determined as dose required to produce a two fold shift of the cumulative dose-response curve to UK-14304 on the twitch response in rat vas deferens.
Rattus norvegicus [2] = assay: In vivo antagonist dose producing two fold shift of UK-14,304 in pithed rats. (prejunctional)
[3] = target: T1, Adrenergic receptor alpha-2 (Rattus norvegicus) (UniProt P22086+P19328+P22909); assay: Antagonism at alpha-2 adrenergic receptor, determined as dose required to produce a two fold shift of the dose-response curve to UK-14304 on the twitch response in rat vas deferens; assay type: functional, tissue-based
How it was run: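 Pithed rats, iv. Antagonist given before a cumulative dose-response curve to UK-14,304 on the vas deferens twitch response. DR2 is the antagonist dose (μg/kg) giving a twofold shift of the curve. Separate groups of rats (n = 4-6).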

Rattus norvegicus [4] = assay: In vivo antagonist dose producing two fold shift of cirazoline in pithed rats. (postjunctional); AG- agonist; assay type: functional, organism-based; conditions: filed as agonist
How it was run: (§1)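 Pithed rats, iv. Antagonist given before a cumulative dose-response curve to cirazoline on diastolic blood pressure. DR2 is the antagonist dose (μg/kg) giving a twofold rightward shift. Separate groups of rats (n = 4-6).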

[5] = target: Adrenergic receptor alpha-1 (Rattus norvegicus) (UniProt P15823+P23944+P43140); assay: Agonism at alpha-1 adrenergic receptor, determined as the dose required to produce a two fold shift of the cirazoline on diastolic blood pressure.; assay type: functional, tissue-based; conditions: Artery
Rattus norvegicus [6] = assay: In vivo ED40 is the raising diastolic blood pressure by 40 mm Hg in pithed rats. (postjunctional); assay type: functional; conditions: Artery
How it was run: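 Pithed rats, compound given iv in cumulative doses. ED40 is the dose (μg/kg) raising diastolic blood pressure by 40 mmHg. Separate groups of rats (n = 4-6).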

Rattus norvegicus [7] = assay: In vivo dose required to inhibit vas deferens contraction by 25% after pretreatment with prazosin in pithed rats. (prejunctional); ant- antagonist; assay type: functional, organism-based; conditions: filed as antagonist
How it was run: (§2)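 Pithed rats pretreated with prazosin (1 mg/kg). Compound given iv in cumulative doses. ED25 is the dose (μg/kg) inhibiting vas deferens contraction by 25%. Separate groups of rats (n = 4-6).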

[8] = tested on: Adrenergic receptor alpha-1 (Rattus norvegicus); assay: […] towards alpha-1 adrenergic receptor determined as the dose required to produce a two fold shift of the cirazoline on diastolic blood pressure (in vitro); conditions: Artery
[9] = target: T2, Adrenergic receptor alpha-2 (Rattus norvegicus, UniProt P22086+P19328+P22909); assay: Inhibition of saturable binding of [3H]idazoxan to alpha2-site in rat cerebral cortical membranes.; assay type: cell membranes, Membrane
T2 sequence (P22086 whole entry): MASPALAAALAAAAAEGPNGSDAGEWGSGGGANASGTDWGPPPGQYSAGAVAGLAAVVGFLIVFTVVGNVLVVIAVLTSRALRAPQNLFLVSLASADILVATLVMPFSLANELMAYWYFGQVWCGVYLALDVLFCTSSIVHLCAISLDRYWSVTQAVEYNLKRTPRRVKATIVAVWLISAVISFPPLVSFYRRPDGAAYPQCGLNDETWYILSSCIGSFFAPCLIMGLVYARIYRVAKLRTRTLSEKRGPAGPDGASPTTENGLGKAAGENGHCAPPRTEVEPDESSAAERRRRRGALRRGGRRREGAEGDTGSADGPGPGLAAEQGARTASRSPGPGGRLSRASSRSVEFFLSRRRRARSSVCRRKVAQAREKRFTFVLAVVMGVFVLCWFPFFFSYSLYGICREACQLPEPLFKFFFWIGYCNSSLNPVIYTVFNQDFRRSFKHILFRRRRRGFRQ
T2 sequence (P19328 whole entry): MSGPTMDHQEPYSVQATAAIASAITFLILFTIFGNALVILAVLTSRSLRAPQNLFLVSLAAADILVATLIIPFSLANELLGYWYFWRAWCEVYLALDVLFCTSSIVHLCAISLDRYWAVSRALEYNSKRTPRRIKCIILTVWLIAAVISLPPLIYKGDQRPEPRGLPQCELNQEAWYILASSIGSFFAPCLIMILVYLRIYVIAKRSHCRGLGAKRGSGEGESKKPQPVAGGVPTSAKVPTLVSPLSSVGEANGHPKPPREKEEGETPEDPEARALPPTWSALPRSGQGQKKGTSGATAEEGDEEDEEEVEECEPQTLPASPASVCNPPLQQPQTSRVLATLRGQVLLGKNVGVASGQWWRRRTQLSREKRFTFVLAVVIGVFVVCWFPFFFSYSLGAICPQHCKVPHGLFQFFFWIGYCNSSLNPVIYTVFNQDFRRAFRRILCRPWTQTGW
T2 sequence (P22909 whole entry): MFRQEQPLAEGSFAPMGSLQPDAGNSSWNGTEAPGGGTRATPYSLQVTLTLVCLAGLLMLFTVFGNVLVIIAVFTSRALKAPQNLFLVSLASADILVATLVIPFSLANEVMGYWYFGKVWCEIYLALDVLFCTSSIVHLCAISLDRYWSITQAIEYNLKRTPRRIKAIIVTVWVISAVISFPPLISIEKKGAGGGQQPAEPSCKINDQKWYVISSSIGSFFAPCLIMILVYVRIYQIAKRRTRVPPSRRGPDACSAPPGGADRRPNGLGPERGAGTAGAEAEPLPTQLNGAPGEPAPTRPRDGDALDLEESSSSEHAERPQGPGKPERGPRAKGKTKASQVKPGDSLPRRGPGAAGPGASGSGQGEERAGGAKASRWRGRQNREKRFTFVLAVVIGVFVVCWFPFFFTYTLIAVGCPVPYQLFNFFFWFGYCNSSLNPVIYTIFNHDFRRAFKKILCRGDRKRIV

[10] = target: T3, Adrenergic receptor alpha-1 (Rattus norvegicus, UniProt P15823+P23944+P43140); assay: Inhibition of saturable binding of [3H]prazosin to alpha1-site in rat cerebral cortical membranes.; assay type: cell membranes, Membrane
T3 sequence (P15823 whole entry): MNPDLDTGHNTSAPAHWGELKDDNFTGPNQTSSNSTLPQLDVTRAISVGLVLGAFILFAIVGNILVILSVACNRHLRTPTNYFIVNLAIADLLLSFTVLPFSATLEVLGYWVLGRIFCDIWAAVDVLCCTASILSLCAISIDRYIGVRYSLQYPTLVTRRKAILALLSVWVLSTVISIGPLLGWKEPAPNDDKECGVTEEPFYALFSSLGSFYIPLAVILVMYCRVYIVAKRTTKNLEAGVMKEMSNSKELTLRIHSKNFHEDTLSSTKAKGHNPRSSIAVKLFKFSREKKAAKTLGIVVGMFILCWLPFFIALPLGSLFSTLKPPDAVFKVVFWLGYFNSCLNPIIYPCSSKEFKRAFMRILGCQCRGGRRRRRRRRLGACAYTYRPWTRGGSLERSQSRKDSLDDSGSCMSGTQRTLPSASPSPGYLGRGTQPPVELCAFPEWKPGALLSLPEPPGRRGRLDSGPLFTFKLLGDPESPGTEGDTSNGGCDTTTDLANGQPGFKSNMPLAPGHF
T3 sequence (P23944 whole entry): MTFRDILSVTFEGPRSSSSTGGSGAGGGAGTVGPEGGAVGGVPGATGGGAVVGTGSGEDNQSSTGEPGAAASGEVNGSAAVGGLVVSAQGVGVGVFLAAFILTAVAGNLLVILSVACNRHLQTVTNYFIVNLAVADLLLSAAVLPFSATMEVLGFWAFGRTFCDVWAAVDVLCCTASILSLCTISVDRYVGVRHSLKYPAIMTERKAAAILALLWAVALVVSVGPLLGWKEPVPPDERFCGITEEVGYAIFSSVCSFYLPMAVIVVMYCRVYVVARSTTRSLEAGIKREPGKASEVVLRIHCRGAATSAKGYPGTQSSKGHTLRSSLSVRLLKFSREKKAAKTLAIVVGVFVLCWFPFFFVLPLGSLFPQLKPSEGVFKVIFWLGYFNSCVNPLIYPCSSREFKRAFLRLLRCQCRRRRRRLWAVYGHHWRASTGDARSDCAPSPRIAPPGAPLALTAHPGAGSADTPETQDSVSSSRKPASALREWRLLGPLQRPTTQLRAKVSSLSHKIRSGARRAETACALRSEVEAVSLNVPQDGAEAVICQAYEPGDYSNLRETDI
T3 sequence (P43140 whole entry): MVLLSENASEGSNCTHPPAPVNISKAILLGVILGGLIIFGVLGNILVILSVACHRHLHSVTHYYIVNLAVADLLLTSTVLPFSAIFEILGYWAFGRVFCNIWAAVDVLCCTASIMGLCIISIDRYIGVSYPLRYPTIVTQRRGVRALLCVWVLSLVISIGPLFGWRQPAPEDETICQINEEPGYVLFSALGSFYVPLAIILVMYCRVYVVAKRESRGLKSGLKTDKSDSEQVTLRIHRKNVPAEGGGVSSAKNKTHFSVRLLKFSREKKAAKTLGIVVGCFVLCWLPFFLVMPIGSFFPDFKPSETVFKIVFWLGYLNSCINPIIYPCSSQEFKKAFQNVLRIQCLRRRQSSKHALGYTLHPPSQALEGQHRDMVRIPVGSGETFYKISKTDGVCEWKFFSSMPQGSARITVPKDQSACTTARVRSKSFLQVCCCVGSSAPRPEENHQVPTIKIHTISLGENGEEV

[11] = target: T1, Adrenergic receptor alpha-2 (Rattus norvegicus); assay: Antagonist potency towards alpha-2 adrenergic receptor determined as the dose required to produce a two fold shift of the dose-response curve to UK-14304 on the twitch response of the vas deferens (in vitro);AG- agonist; assay type: functional, tissue-based; conditions: filed as agonist
Rattus norvegicus [12] = assay: In vivo dose required to inhibit vas deferens contraction by 25% after pretreatment with prazosin in pithed rats. (prejunctional); assay type: functional
How it was run: as §2

Rattus norvegicus [13] = assay: In vivo antagonist dose producing two fold shift of cirazoline in pithed rats. (postjunctional);AG- agonist; assay type: functional, organism-based; conditions: filed as agonist
How it was run: as §1

Compound | Prejunctional agonist potency [1] | DR2 (Rattus norvegicus [2]) [mg/kg] | Prejunctional antagonist potency [3] | ED40 (Rattus norvegicus [4]) | Postjunctional agonist potency [5] | ED40 (Rattus norvegicus [6]) [µg/kg] | ED25 (Rattus norvegicus [7]) | Postjunctional antagonist potency [8] | Ki [9] [nM] | Ki [10] [nM] | Prejunctional antagonist potency [11] | ED25 (Rattus norvegicus [12]) [µg/kg] | ED40 (Rattus norvegicus [13])
CCN1c2ccc(Cl)cc2CC1C1=NCCN1 (stereo not given) | 0 | 0.0059 | 8 | Agonist | 5 | 4.2 | Antagonist |  |  |  |  |  | 
CCC1(C2=NCCN2)Cc2ccccc2N1C (stereo not given) | 0 |  | 0.005 |  | 0 |  |  | < 0.012 |  |  |  |  | 
c1ccc(COCCN2c3ccccc3CC2C2=NCCN2)cc1 (stereo not given) | 0 |  | 0.05 |  | 0 |  |  | 18 |  |  |  |  | 
CCN1c2ccccc2CC1(C)C1=NCCN1 (stereo not given) | 0 |  | 0.1 |  | 0.03 |  |  |  |  |  |  |  | 
CCN1c2ccccc2CC1C1=NCCN1 (stereo not given) | 0 | 0.0016 | 9.1 | Agonist | 1.4 | 3.3 | Antagonist |  | 0.24 | 3.72 |  |  | 
CN1c2cc(Cl)ccc2CC1C1=NCCN1 (stereo not given) | 0.019 |  |  |  | 0.67 |  |  |  |  |  | Agonist |  | 
CN1c2cccc(Br)c2CC1C1=NCCN1 (stereo not given) | 0.34 |  |  |  | 3.4 | 0.3 |  |  |  |  | Agonist | 1.1 | 
CN1c2cccc(O)c2CC1C1=NCCN1 (stereo not given) | 0.16 |  |  |  | 6.7 | 0.3 |  |  |  |  | Agonist | 0.2 | Agonist
CCN1c2cccc(Cl)c2CC1C1=NCCN1 (stereo not given) | 0.51 | 0.0015 | 8 | Agonist | 4.4 | 0.8 | Antagonist |  | 0.42 | 1.9 |  |  | 
COc1cccc2c1N(C)C(C1=NCCN1)C2 (stereo not given) | 0.4 |  |  |  | 8 |  |  |  |  |  | Agonist |  | 
CN1c2ccc(Cl)cc2CC1C1=NCCN1 (stereo not given) | 0 | 0.0127 | 6.8 | Agonist | 2 | 14.3 | Antagonist |  |  |  |  |  | 
CN1c2c(Cl)cccc2CC1C1=NCCN1 (stereo not given) | 0.3 |  |  | Agonist | 3.5 | 1.4 |  |  |  |  | Agonist | 2.2 | 
Cl.c1ccc(N2c3ccccc3CC2C2=NCCN2)cc1 (stereo not given) | 0 | 0.0094 | 0.5 | Agonist | 5.3 | 1.1 | Antagonist |  | 3 | 8.4 |  |  | 
Nc1cc(Cl)c(N=C2NCCN2)c(Cl)c1 [APRACLONIDINE] |  |  |  |  |  | 0.7 |  |  |  |  |  | 0.4 | 
CN1c2cccc(F)c2CC1C1=NCCN1 (stereo not given) | 1 | 0.0008 |  |  | 6 |  |  |  |  |  | Agonist | 0.8 | Agonist
c1ccc2c(c1)CC(C1=NCCN1)O2 (stereo not given) | 0 |  | 1.7 |  | 0.01 |  |  | 0.16 |  |  |  |  | 
CNC[C@H](O)c1cccc(O)c1 [PHENYLEPHRINE] |  |  |  |  |  | 0.9 |  |  |  |  |  |  | 
COc1cccc2c1CC(C1=NCCN1)N2C (stereo not given) | 0 |  | 0.27 |  | 0.62 |  |  |  |  |  |  |  | 
c1ccc2c(c1)CC(C1=NCCN1)C2 | 0 |  | 0.4 |  | 0 |  |  | 0.8 |  |  |  |  | 

From ChEMBL document CHEMBL1124112, “Indoline analogues of idazoxan: potent alpha 2-antagonists and alpha 1-agonists” (J Med Chem, 1988)
